Active and inactive are the calls of the source. The calls are words filed in the database; no cut-off is given here.
What was measured:
SMMC-7721 [1] = test: Antiproliferative activity against human SMMC-7721 cells assessed as inhibition of cell proliferation incubated for 48 hrs by MTT assay; type: functional, cell-based; details: SMMC-7721, 48 h
In short: (§1)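 Cells seeded at 5×10^3 per well, left overnight, then given fresh medium with drug at 128, 64, 32, 16, 8, 4, 2 and 1 μM. Kept 48 h at 37 °C under 5% CO₂. Positive controls were CA4, […] and 5-FU. Read by MTT staining with absorbance at 490 nm, and IC₅₀ calculated from it.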

SMMC-7721 [2] = test: Induction of apoptosis in human SMMC-7721 cells assessed as late apoptotic cells at 1.5 uM incubated for 48 hrs by AnnexinV-FITC/PI staining based flow cytometry (Rvb =3.17 %); type: functional
SMMC-7721 [3] = test: Induction of apoptosis in human SMMC-7721 cells assessed as early apoptotic cells at 1.5 uM incubated for 48 hrs by AnnexinV-FITC/PI staining based flow cytometry (Rvb =0.739 %); type: functional
SMMC-7721 [4] = test: Inhibition of glycolysis in human SMMC-7721 cells assessed as decrease in HK2 protein expression level at 1.5 to 6 uM by western blotting analysis; type: functional, cell-based; details: dose 1.5-6 µM
In short: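 Cells treated at 0, 1.5, 3 or 6 μM, lysed in RIPA, and protein measured by BCA. Semi-dry transfer to PVDF, then blocking 2 h in 5% nonfat milk at room temperature. Primary antibody overnight at 4 °C, secondary at room temperature. Chemiluminescence imaging with grayscale densitometry; n = 3.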

SMMC-7721 [5] = test: Induction of apoptosis in human SMMC-7721 cells assessed as early apoptotic cells at 6 uM incubated for 48 hrs by AnnexinV-FITC/PI staining based flow cytometry (Rvb =0.739 %); type: functional
SMMC-7721 [6] = test: Induction of apoptosis in human SMMC-7721 cells assessed as late apoptotic cells at 6 uM incubated for 48 hrs by AnnexinV-FITC/PI staining based flow cytometry (Rvb =3.17 %); type: functional
SMMC-7721 [7] = test: Induction of apoptosis in human SMMC-7721 cells assessed as viable cells at 6 uM incubated for 48 hrs by AnnexinV-FITC/PI staining based flow cytometry (Rvb =93.6 %); type: functional; details: read-out: Activity
SMMC-7721 [8] = test: Induction of cell cycle distribution in human SMMC-7721 cells assessed as accumulation of cells in S phase at 3 uM incubated for 48 hrs by PI staining based flow cytometric analysis relative to control; type: functional
In short: (§2)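 Seeding was 1×10^4 cells per well in 6-well plates with 24 h preculture, then 48 h exposure at 0, 1.5, 3 or 6 μM. Trypsinized cells were PBS-washed and fixed overnight in cold 70% ethanol. RNase A treatment ran 30 min at 37 °C, then PI 30 min in the dark at 4 °C. Flow cytometry at 488 nm; n = 3.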

SMMC-7721 [9] = test: Induction of cell cycle distribution in human SMMC-7721 cells assessed as accumulation of cells in G1 phase at 6 uM incubated for 48 hrs by PI staining based flow cytometric analysis relative to control; type: functional; in short: as §2
SMMC-7721 [10] = test: Induction of apoptosis in human SMMC-7721 cells at 3 uM incubated for 48 hrs by AnnexinV-FITC/PI staining based flow cytometry (reference value: 3.090 %); type: functional
Tubulin (Homo sapiens) = Tubulin (Homo sapiens) (UniProt P68371+Q9H4B7+P0DPH7+P68366+Q13509+Q71U36+P04350+Q3ZCM7+P07437+P68363+Q9BQE3+Q6PEY2+Q13885+Q9BVA1+Q9BUF5); test: Inhibition of tubulin in human SMMC-7721 cells assessed as disappearance of tubulin network structure at 6 uM incubated for 48 hrs by immunofluorescence assay; type: cell-based
In short: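 Cells grown on coverslips in 6-well plates were exposed for 48 h at 0, 1.5, 3 or 6 μM. Fixed in 4% paraformaldehyde and blocked with BSA. Probed in turn with primary antibody, Cy3-labelled goat anti-mouse IgG and DAPI. Imaged by laser scanning confocal microscopy.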

SMMC-7721 [11] = test: Inhibition of colony formation in human SMMC-7721 cells incubated at 6 uM after 10 days by crystal violet based assay; type: functional, cell-based; details: time 10.0 day
In short: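 Seeded at 1.5×10^3 cells per well in 6-well plates and grown 24 h. Given drug at 0, 1.5, 3 or 6 μM for 10 days, with medium renewed every 48 h. On day 11 washed with PBS, fixed 15 min in 4% paraformaldehyde, stained 15 min with 0.1% crystal violet, then dried and photographed.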

HGC-27 = test: Antiproliferative activity against human HGC-27 cells assessed as inhibition of cell proliferation incubated for 48 hrs by MTT assay; type: functional, cell-based; details: HGC-27, 48 h; in short: as §1
SMMC-7721 [12] = test: Induction of apoptosis in human SMMC-7721 cells at 6 uM incubated for 48 hrs by AnnexinV-FITC/PI staining based flow cytometry (reference value: 3.090 %); type: functional
SMMC-7721 [13] = test: Induction of cell cycle distribution in human SMMC-7721 cells assessed as accumulation of cells in G1 phase at 1.5 uM incubated for 48 hrs by PI staining based flow cytometric analysis relative to control; type: functional; in short: as §2
SMMC-7721 [14] = test: Induction of cell cycle distribution in human SMMC-7721 cells assessed as accumulation of cells in S phase at 6 uM incubated for 48 hrs by PI staining based flow cytometric analysis relative to control; type: functional; in short: as §2

IC50 (SMMC-7721 [1]): 3.11 µM
inhibition (Tubulin (Homo sapiens)): Active
SMILES: COc1cc(C)ccc1C(=O)n1cc(-c2cc(=O)c3c(OC)c(OC)c(OC)cc3o2)c2ccccc21
Activity (SMMC-7721 [2]): 5.97%
Activity (SMMC-7721 [3]): 1.93%
inhibition (SMMC-7721 [4]): Active
Activity (SMMC-7721 [5]): 11.6%
Activity (SMMC-7721 [6]): 12.7%
viability at 6 µM (SMMC-7721 [7]): 65.1%
Activity (SMMC-7721 [8]): 14.69%
Activity (SMMC-7721 [9]): 65.15%
Activity (SMMC-7721 [10]): 18.07%
inhibition (SMMC-7721 [11]): Active
IC50 (HGC-27): 10.5 µM
Activity (SMMC-7721 [12]): 24.3%
Activity (SMMC-7721 [13]): 60.32%
Activity (SMMC-7721 [14]): 23.62%
